{
  "source": "ChEMBL document CHEMBL1165977",
  "about": "“Novel analogues of Istaroxime, a potent inhibitor of Na(+),K(+)-ATPase: Synthesis, structure-activity relationship and 3D-quantitative structure-activity relationship of derivatives at position 6 on the androstane scaffold” (Bioorg Med Chem, 2010)",
  "key": {"[1]": {"assay": "Inhibition of dog kidney Na+K+-ATPase assessed as hydrolysis of [32P]ATP", "design": "species or system Canis lupus familiaris", "outline": "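Dog kidney Na+,K+-ATPase, isolated and purified by the Jørgensen method. Enzyme activity was read as % hydrolysis of 32P-ATP with versus without test compound. IC50 was obtained by nonlinear least-squares curve fitting, as the mean of two or three experiments.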"}, "Cavia porcellus [2]": {"test_system": "Cavia porcellus", "assay": "Positive inotropic activity in guinea pig atria assessed as increase in […] at 0.16 ml/min, iv", "type": "functional"}, "Cavia porcellus [3]": {"species_on_record": "Cavia porcellus", "assay": "Positive inotropic activity in electrically driven guinea pig atria assessed as maximal concentration required to increase in […]", "type": "functional"}, "[4]": {"assay": "Therapeutic index, ratio of lethal dose to ED80 for inotropic activity in guinea pig", "type": "organism-based, Cavia porcellus", "details": "in vivo", "outline": "(§1)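 Anesthetized guinea pigs with a jugular vein cannula and an intubated trachea for spontaneous respiration. After stabilization, drug was infused iv at 0.16 mL/min until death or for up to 90 min. Vehicle was DMSO diluted in physiological solution to 1% DMSO final. Read-out was +dP/dt_max. ED80 (dose raising +dP/dt_max by 80%) came from the dose–response, and the doses giving maximum inotropy and death were recorded, giving the lethal dose/ED80 ratio.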"}, "Cavia porcellus [5]": {"test_system": "Cavia porcellus", "assay": "Positive inotropic activity in iv dosed guinea pig atria assessed as concentration required to increase in […]", "type": "functional"}, "Cavia porcellus [6]": {"test_system": "Cavia porcellus", "assay": "Toxicity in guinea pig assessed as death at 0.16 ml/min, iv up to 90 mins", "type": "organism-based", "details": "in vivo, 1.5 h", "outline": "as §1"}},
  "data": [
    {"smiles": "C[C@]12CC/C(=N\\OCCN)C[C@@H]1[C@@H](CCO)C[C@@H]1[C@@H]2CC[C@]2(C)C(=O)CC[C@@H]12.Cl", "values": [
      {"measurement": "IC50", "setting": "[1]", "result": 320, "unit": "nM"},
      {"measurement": "Emax", "setting": "Cavia porcellus [2]", "result": 238, "unit": "%"},
      {"measurement": "Activity", "setting": "Cavia porcellus [3]", "result": 17, "unit": "µM/g"},
      {"measurement": "selectivity ratio", "setting": "[4]", "result": 23},
      {"measurement": "ED80", "setting": "Cavia porcellus [5]", "result": 2.5, "unit": "µM/g"}
    ]},
    {"smiles": "C[C@]12CC/C(=N\\OCCN)C[C@@H]1[C@@H](O[N+](=O)[O-])C[C@@H]1[C@@H]2CC[C@]2(C)C(=O)CC[C@@H]12.O=C(O)/C=C/C(=O)O", "values": [
      {"measurement": "IC50", "setting": "[1]", "result": 330, "unit": "nM"},
      {"measurement": "Emax", "setting": "Cavia porcellus [2]", "result": 172, "unit": "%"},
      {"measurement": "Activity", "setting": "Cavia porcellus [3]", "result": 9.8, "unit": "µM/g"},
      {"measurement": "selectivity ratio", "setting": "[4]", "result": 8},
      {"measurement": "ED80", "setting": "Cavia porcellus [5]", "result": 3.6, "unit": "µM/g"}
    ]},
    {"smiles": "C[C@]12CC/C(=N\\O[C@@H]3CCNC3)C[C@@H]1[C@@H](C(N)=O)C[C@@H]1[C@@H]2CC[C@]2(C)C(=O)CC[C@@H]12.Cl", "values": [
      {"measurement": "IC50", "setting": "[1]", "result": 140, "unit": "nM"},
      {"measurement": "Emax", "setting": "Cavia porcellus [2]", "result": 109, "unit": "%"},
      {"measurement": "Activity", "setting": "Cavia porcellus [3]", "result": 8.8, "unit": "µM/g"},
      {"measurement": "Activity", "setting": "Cavia porcellus [6]", "result": "Non-toxic"},
      {"measurement": "ED80", "setting": "Cavia porcellus [5]", "result": 2.2, "unit": "µM/g"}
    ]},
    {"smiles": "CNCCCO/N=C1\\CC[C@@]2(C)[C@H](C1)[C@@H](CO)C[C@@H]1[C@@H]2CC[C@]2(C)C(=O)CC[C@@H]12.Cl", "values": [
      {"measurement": "IC50", "setting": "[1]", "result": 690, "unit": "nM"},
      {"measurement": "Emax", "setting": "Cavia porcellus [2]", "result": 263, "unit": "%"},
      {"measurement": "Activity", "setting": "Cavia porcellus [3]", "result": 9, "unit": "µM/g"},
      {"measurement": "selectivity ratio", "setting": "[4]", "result": 28},
      {"measurement": "ED80", "setting": "Cavia porcellus [5]", "result": 1.5, "unit": "µM/g"}
    ]},
    {"smiles": "CNCCCO/N=C1\\CC[C@@]2(C)[C@H](C1)[C@@H](C)C[C@@H]1[C@@H]2CC[C@]2(C)C(=O)CC[C@@H]12.Cl", "values": [
      {"measurement": "IC50", "setting": "[1]", "result": 910, "unit": "nM"},
      {"measurement": "Emax", "setting": "Cavia porcellus [2]", "result": 213, "unit": "%"},
      {"measurement": "Activity", "setting": "Cavia porcellus [3]", "result": 18, "unit": "µM/g"},
      {"measurement": "Activity", "setting": "Cavia porcellus [6]", "result": "Non-toxic"},
      {"measurement": "ED80", "setting": "Cavia porcellus [5]", "result": 8.1, "unit": "µM/g"}
    ]},
    {"smiles": "CO[C@H]1C[C@@H]2[C@H](CC[C@]3(C)C(=O)CC[C@@H]23)[C@@]2(C)CC/C(=N\\OCCN)C[C@H]12.Cl", "values": [
      {"measurement": "IC50", "setting": "[1]", "result": 710, "unit": "nM"},
      {"measurement": "Emax", "setting": "Cavia porcellus [2]", "result": 167, "unit": "%"},
      {"measurement": "Activity", "setting": "Cavia porcellus [3]", "result": 18, "unit": "µM/g"},
      {"measurement": "selectivity ratio", "setting": "[4]", "result": 9},
      {"measurement": "ED80", "setting": "Cavia porcellus [5]", "result": 4.3, "unit": "µM/g"}
    ]},
    {"smiles": "CNCCCO/N=C1\\CC[C@@]2(C)[C@H](C1)[C@@H](NC=O)C[C@@H]1[C@@H]2CC[C@]2(C)C(=O)CC[C@@H]12.Cl", "values": [
      {"measurement": "IC50", "setting": "[1]", "result": 1100, "unit": "nM"},
      {"measurement": "Emax", "setting": "Cavia porcellus [2]", "result": 177, "unit": "%"},
      {"measurement": "Activity", "setting": "Cavia porcellus [3]", "result": 2.8, "unit": "µM/g"},
      {"measurement": "selectivity ratio", "setting": "[4]", "result": 47},
      {"measurement": "ED80", "setting": "Cavia porcellus [5]", "result": 0.93, "unit": "µM/g"}
    ]},
    {"smiles": "COC(=O)[C@H]1C[C@@H]2[C@H](CC[C@]3(C)C(=O)CC[C@@H]23)[C@@]2(C)CC/C(=N\\O[C@@H]3CCNC3)C[C@H]12.Cl", "values": [
      {"measurement": "IC50", "setting": "[1]", "result": 160, "unit": "nM"},
      {"measurement": "Emax", "setting": "Cavia porcellus [2]", "result": 164, "unit": "%"},
      {"measurement": "Activity", "setting": "Cavia porcellus [3]", "result": 23, "unit": "µM/g"},
      {"measurement": "Activity", "setting": "Cavia porcellus [6]", "result": "Non-toxic"},
      {"measurement": "ED80", "setting": "Cavia porcellus [5]", "result": 11, "unit": "µM/g"}
    ]},
    {"smiles": "C[C@]12CC/C(=N\\OCCN)C[C@@H]1/C(=N/O)C[C@@H]1[C@@H]2CC[C@]2(C)C(=O)CC[C@@H]12.Cl", "values": [
      {"measurement": "IC50", "setting": "[1]", "result": 24, "unit": "nM"},
      {"measurement": "Emax", "setting": "Cavia porcellus [2]", "result": 180, "unit": "%"},
      {"measurement": "Activity", "setting": "Cavia porcellus [3]", "result": 4.3, "unit": "µM/g"},
      {"measurement": "selectivity ratio", "setting": "[4]", "result": 11},
      {"measurement": "ED80", "setting": "Cavia porcellus [5]", "result": 0.84, "unit": "µM/g"}
    ]},
    {"smiles": "CNCCCO/N=C1\\CC[C@@]2(C)[C@H](C1)/C(=N/O)C[C@@H]1[C@@H]2CC[C@]2(C)C(=O)CC[C@@H]12.Cl", "values": [
      {"measurement": "IC50", "setting": "[1]", "result": 200, "unit": "nM"},
      {"measurement": "Emax", "setting": "Cavia porcellus [2]", "result": 158, "unit": "%"},
      {"measurement": "Activity", "setting": "Cavia porcellus [3]", "result": 15, "unit": "µM/g"},
      {"measurement": "Activity", "setting": "Cavia porcellus [6]", "result": "Non-toxic"},
      {"measurement": "ED80", "setting": "Cavia porcellus [5]", "result": 7.1, "unit": "µM/g"}
    ]},
    {"smiles": "C[C@]12CC/C(=N\\OCCN)C[C@@H]1[C@@H](NC=O)C[C@@H]1[C@@H]2CC[C@]2(C)C(=O)CC[C@@H]12.O=C(O)/C=C/C(=O)O", "values": [
      {"measurement": "IC50", "setting": "[1]", "result": 160, "unit": "nM"},
      {"measurement": "Emax", "setting": "Cavia porcellus [2]", "result": 174, "unit": "%"},
      {"measurement": "Activity", "setting": "Cavia porcellus [3]", "result": 27, "unit": "µM/g"},
      {"measurement": "selectivity ratio", "setting": "[4]", "result": 33},
      {"measurement": "ED80", "setting": "Cavia porcellus [5]", "result": 2, "unit": "µM/g"}
    ]},
    {"smiles": "C[C@]12CC/C(=N\\O[C@@H]3CCNC3)C[C@@H]1[C@@H](NC=O)C[C@@H]1[C@@H]2CC[C@]2(C)C(=O)CC[C@@H]12.Cl", "values": [
      {"measurement": "IC50", "setting": "[1]", "result": 41, "unit": "nM"},
      {"measurement": "Emax", "setting": "Cavia porcellus [2]", "result": 142, "unit": "%"},
      {"measurement": "Activity", "setting": "Cavia porcellus [3]", "result": 6, "unit": "µM/g"},
      {"measurement": "selectivity ratio", "setting": "[4]", "result": 11},
      {"measurement": "ED80", "setting": "Cavia porcellus [5]", "result": 1.6, "unit": "µM/g"}
    ]},
    {"smiles": "C[C@H]1O[C@@H](O[C@H]2[C@@H](O)C[C@H](O[C@H]3[C@@H](O)C[C@H](O[C@H]4CC[C@@]5(C)[C@H](CC[C@@H]6[C@@H]5C[C@@H](O)[C@]5(C)[C@@H](C7=CC(=O)OC7)CC[C@]65O)C4)O[C@@H]3C)O[C@@H]2C)C[C@H](O)[C@@H]1O", "note": "[DIGOXIN]", "values": [
      {"measurement": "IC50", "setting": "[1]", "result": 310, "unit": "nM"},
      {"measurement": "Activity", "setting": "Cavia porcellus [3]", "result": 0.97, "unit": "µM/g"},
      {"measurement": "Activity", "setting": "Cavia porcellus [6]", "result": "Toxic"},
      {"measurement": "selectivity ratio", "setting": "[4]", "result": 3.2},
      {"measurement": "ED80", "setting": "Cavia porcellus [5]", "result": 0.41, "unit": "µM/g"}
    ]}
  ]
}
